Results reported in ChEMBL document CHEMBL3621043, “Discovery and Optimization of Novel, Selective Histone Methyltransferase SET7 Inhibitors by Pharmacophore- and Docking-Based Virtual Screening” (J Med Chem, 2015).
Calls of active or inactive are those of the source. The calls are words filed in the database; no cut-off is given here.

Key:
[1] = molecular target: T1, Histone-lysine N-methyltransferase SETD7 (Homo sapiens, UniProt Q8WTS6); assay: Inhibition of SET7 (unknown origin)
T1 sequence (Q8WTS6 whole entry): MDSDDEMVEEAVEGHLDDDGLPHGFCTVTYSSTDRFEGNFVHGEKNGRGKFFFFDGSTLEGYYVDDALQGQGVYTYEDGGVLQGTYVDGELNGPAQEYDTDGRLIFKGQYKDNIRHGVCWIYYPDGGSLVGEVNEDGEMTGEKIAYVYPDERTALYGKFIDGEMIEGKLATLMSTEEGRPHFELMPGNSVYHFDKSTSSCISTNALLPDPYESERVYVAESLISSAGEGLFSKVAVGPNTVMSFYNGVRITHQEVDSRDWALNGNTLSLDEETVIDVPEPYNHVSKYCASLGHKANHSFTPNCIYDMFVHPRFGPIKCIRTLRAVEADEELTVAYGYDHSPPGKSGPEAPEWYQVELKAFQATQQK
Procedure, shortened: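 AlphaLISA: purified SET7 in modified Tris buffer 15 min at room temperature, compounds added in DMSO, then substrate solution added for 60 min. Acceptor and donor beads incubated 60 min at room temperature in the dark, then Alpha-mode read. Inhibition % = (Max−Signal)/(Max−Min)×100; low control received assay buffer instead of enzyme.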

[2] = molecular target: T1, Histone-lysine N-methyltransferase SETD7; assay: Competitive inhibition of SET7 (unknown origin) after 60 mins by AlphaLISA method in presence of SAM
[3] = molecular target: DNA (cytosine-5)-methyltransferase 1 (Homo sapiens) (UniProt P26358); assay: Inhibition of DNMT1 (unknown origin) using poly(dI-DC) as substrate at 100 uM preincubated for 15 mins followed by substrate and [3H]SAM addition measured after 120 mins by microbeta counting analysis relative to control
Procedure, shortened: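 Radioactive methylation assay in modified Tris buffer with poly(dI-dC) substrate. Enzyme held 15 min at room temperature, then substrate and [3H]-SAM added. Reaction run 120 min at 37 °C, then moved to 0.5% PEI-pretreated filter plates, washed with water under vacuum and counted. Maximum = enzyme plus substrate; minimum = substrate only.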

[4] = molecular target: Histone-lysine N-methyltransferase EZH2 (Homo sapiens) (UniProt Q15910); assay: Inhibition of EZH2 (unknown origin) using H3K27me peptide as substrate at 100 uM preincubated for 15 mins followed by substrate/[3H]SAM addition by liquid scintillation counting analysis relative to control
Procedure, shortened: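 Enzyme in modified Tris buffer, 15 min at room temperature, then H3K27me peptide plus [3H]-SAM added to start. Stopped with cold SAM (final 0.5 mM), transferred to FlashPlate for at least 1 h at room temperature, washed with water/0.1% Tween-20, then scintillation counting.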

[5] = molecular target: Histone-lysine N-methyltransferase, H3 lysine-36 specific (Homo sapiens) (UniProt Q96L73); assay: Inhibition of NSD1 (unknown origin) at 100 uM preincubated for 15 mins followed by substrate/[3H]-SAM addition measured after 4 hrs by liquid scintillation counting analysis relative to control
Procedure, shortened: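 Enzyme in modified Tris buffer, 15 min at room temperature, then substrate and [3H]-SAM added. After 4 h, cold SAM stop, transfer to PEI-pretreated GF/B filter plate, water washes under vacuum, then scintillation counting.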

[6] = molecular target: T2, N-lysine methyltransferase KMT5A (Homo sapiens) (UniProt Q9NQR1); assay: Inhibition of SETD8 (unknown origin) at 100 uM preincubated for 15 mins measured after 120 mins by microbeta counting analysis in presence of [3H]-SAM relative to control
T2 sequence (whole entry): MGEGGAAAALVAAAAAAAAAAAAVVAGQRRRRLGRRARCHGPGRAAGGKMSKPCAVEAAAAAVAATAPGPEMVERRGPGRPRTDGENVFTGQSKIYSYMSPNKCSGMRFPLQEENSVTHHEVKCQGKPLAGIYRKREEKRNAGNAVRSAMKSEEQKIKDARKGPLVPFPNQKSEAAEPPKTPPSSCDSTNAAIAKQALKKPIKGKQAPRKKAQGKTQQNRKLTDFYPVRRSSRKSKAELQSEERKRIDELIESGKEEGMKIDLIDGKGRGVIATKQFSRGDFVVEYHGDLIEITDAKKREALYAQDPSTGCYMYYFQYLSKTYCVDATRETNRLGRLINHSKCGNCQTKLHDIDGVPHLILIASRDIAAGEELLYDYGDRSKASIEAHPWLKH
Procedure, shortened: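 Compounds added in DMSO and enzyme held 15 min at room temperature in modified Tris buffer. Reaction started with peptide plus [3H]-SAM and stopped with cold SAM after 120 min. Transferred to streptavidin FlashPlate for at least 60 min, washed with water/0.1% Tween-20, then counted.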

[7] = molecular target: T3, Histone-lysine N-methyltransferase EHMT2 (Homo sapiens) (UniProt Q96KQ7); assay: Inhibition of G9a (unknown origin) at 100 uM preincubated for 15 mins followed by substrate addition measured after 60 mins by AlphaLISA method relative to control
T3 sequence (whole entry): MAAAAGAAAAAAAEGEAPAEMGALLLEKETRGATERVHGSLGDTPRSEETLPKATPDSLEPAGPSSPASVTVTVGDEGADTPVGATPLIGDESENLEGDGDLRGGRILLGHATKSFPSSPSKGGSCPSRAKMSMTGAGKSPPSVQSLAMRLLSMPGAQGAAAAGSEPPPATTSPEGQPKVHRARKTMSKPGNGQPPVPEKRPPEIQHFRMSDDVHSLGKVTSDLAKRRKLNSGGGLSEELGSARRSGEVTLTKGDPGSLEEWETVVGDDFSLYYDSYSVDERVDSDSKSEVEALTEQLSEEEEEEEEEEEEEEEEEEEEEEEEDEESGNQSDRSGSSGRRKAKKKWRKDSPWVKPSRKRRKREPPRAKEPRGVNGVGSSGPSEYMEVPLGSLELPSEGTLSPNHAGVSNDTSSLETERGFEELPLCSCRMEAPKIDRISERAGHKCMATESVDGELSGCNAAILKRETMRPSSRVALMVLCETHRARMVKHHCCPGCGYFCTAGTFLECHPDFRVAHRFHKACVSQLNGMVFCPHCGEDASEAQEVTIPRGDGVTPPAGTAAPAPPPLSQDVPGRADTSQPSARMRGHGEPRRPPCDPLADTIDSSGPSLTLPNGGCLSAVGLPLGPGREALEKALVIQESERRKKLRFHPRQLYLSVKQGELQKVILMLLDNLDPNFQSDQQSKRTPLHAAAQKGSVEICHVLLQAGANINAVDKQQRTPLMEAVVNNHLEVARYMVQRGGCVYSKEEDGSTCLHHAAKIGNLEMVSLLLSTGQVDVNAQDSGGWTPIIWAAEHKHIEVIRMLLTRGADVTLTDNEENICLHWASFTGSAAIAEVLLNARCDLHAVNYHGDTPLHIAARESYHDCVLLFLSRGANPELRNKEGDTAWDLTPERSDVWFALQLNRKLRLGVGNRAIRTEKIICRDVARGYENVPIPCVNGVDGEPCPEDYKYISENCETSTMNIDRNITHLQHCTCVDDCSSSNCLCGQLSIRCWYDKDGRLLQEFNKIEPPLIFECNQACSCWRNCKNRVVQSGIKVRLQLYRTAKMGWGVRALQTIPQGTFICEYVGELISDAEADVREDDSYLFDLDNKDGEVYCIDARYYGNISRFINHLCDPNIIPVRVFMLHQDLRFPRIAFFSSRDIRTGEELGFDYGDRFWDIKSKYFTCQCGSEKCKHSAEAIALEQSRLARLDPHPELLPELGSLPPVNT
Procedure, shortened: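 AlphaLISA in modified Tris buffer: compounds (DMSO) with enzyme 15 min at room temperature, then substrate mix added for 60 min at room temperature. Acceptor and donor bead mix added for 60 min in subdued light, then Alpha signal read.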

[8] = molecular target: DNMT3A2/3L complex (Homo sapiens) (UniProt Q9Y6K1+Q9UJW3); assay: Inhibition of DNMT3A/3L (unknown origin) using IDT-01 sequence 1/IDT-01 sequence 2 as substrate at 100 uM preincubated for 15 mins followed by substrate addition measured after 4 hrs by liquid scintillation counting analysis relative to control; format: protein-complex assay
Procedure, shortened: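 Radioactive methylation assay in modified Tris buffer with IDT-01 Sequence 1 and Sequence 2 as substrates. Enzyme preincubated 15 min at room temperature before substrate added. After 4 h at room temperature, stopped with cold SAM, then transferred to FlashPlate and read by liquid scintillation counting.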

MV4-11 = assay: Cytotoxicity against human MV4-11 cells assessed as inhibition of cell proliferation after 120 hrs by alamar blue assay; format: functional, cell-based
Procedure, shortened: (§1)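 Cells seeded at approximately 2*10^4 per well in 100 µL medium, grown overnight, then exposed for about 120 h to 0–100 µM in DMSO. MCF7 and HCT116 read by MTT: 2 h at 37 °C, crystals dissolved in DMSO, absorbance 490 nm with 630 nm reference. HL60, MV4-11 and DHL4 read by alamarBlue, fluorescence ex 544/em 590 nm. Signals normalized to control wells.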

SUD4 = assay: Cytotoxicity against human SU-DHL4 cells assessed as inhibition of cell proliferation after 120 hrs by alamar blue assay; format: functional, cell-based; procedure, shortened: as §1
MCF7 = assay: cells; settings: Homo sapiens, MCF7, 120 h
HL-60 = assay: cells; settings: Homo sapiens, HL-60, 120 h
HCT-116 = assay: Cytotoxicity against human HCT116 cells assessed as inhibition of cell proliferation after 120 hrs by MTT assay
[9] = molecular target: Histone-lysine N-methyltransferase, H3 lysine-79 specific (Homo sapiens) (UniProt Q8TEK3); assay: Inhibition of DOT1L (unknown origin) at 100 uM preincubated for 15 mins followed by oligonucleosomes/SAM addition measured after 30 mins by AlphaLISA method relative to control

Sequence of Histone-lysine N-methyltransferase EZH2 (Homo sapiens) (Q15910 whole entry, looked up): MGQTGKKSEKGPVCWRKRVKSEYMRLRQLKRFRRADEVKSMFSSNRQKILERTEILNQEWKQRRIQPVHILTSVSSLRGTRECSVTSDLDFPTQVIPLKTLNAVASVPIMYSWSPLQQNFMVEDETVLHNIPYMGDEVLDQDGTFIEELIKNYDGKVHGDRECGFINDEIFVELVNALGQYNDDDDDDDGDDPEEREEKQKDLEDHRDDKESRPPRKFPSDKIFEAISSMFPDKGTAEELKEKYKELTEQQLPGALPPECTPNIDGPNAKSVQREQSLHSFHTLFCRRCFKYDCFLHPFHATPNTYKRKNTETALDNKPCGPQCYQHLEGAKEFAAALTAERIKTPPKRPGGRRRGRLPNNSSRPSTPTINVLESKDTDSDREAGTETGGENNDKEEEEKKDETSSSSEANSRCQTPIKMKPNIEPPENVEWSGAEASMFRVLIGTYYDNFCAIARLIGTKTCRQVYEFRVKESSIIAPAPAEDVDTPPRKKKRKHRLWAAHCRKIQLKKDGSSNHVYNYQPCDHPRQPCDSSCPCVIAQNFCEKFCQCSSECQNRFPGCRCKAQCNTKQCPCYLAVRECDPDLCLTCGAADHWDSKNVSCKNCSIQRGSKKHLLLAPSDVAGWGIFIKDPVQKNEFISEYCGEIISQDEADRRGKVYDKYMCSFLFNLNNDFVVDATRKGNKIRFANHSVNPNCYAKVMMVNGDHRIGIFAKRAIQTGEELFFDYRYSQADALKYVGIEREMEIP
Sequence of DNA (cytosine-5)-methyltransferase 1 (Homo sapiens) (P26358 whole entry): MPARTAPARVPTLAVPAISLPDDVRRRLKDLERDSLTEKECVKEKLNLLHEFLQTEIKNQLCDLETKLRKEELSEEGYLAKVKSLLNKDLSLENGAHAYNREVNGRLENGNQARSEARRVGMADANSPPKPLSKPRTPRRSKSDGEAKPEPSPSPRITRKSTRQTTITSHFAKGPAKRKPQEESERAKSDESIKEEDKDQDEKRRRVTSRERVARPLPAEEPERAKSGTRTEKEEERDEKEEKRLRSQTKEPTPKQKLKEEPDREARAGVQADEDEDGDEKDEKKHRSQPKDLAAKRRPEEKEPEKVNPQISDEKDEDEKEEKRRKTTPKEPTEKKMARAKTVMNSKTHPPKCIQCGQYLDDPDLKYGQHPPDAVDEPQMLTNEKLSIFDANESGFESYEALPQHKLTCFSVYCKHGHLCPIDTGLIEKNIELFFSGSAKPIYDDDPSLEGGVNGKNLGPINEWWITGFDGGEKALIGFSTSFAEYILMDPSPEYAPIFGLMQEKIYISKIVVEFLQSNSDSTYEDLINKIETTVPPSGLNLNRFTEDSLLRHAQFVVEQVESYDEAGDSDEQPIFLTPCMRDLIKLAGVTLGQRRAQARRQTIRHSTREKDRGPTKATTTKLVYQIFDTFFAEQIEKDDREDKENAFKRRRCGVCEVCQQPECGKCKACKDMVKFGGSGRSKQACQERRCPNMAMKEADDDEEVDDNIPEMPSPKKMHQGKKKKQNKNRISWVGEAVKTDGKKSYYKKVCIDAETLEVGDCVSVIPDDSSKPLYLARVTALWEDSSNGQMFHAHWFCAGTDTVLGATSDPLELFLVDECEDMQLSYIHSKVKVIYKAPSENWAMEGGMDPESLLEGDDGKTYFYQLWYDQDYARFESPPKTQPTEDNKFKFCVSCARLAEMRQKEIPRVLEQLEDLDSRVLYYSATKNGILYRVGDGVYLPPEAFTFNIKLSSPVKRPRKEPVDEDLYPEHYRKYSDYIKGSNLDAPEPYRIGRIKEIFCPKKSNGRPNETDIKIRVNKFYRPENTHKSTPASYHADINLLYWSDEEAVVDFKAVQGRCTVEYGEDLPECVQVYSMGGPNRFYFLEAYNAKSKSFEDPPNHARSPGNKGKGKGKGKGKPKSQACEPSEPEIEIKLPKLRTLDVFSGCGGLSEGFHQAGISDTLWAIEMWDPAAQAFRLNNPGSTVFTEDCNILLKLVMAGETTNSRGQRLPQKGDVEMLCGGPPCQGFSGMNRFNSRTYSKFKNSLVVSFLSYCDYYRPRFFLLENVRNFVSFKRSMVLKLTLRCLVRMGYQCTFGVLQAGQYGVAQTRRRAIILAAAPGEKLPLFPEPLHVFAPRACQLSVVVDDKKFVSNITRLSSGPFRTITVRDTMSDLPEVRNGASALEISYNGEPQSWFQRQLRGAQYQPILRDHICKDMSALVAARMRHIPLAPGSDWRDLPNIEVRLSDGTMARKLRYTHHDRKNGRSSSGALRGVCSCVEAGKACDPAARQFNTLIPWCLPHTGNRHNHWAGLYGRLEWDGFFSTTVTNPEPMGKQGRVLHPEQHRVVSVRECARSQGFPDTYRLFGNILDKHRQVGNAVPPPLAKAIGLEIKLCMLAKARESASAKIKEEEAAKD
Sequence of Histone-lysine N-methyltransferase, H3 lysine-36 specific (Homo sapiens) (Q96L73 whole entry): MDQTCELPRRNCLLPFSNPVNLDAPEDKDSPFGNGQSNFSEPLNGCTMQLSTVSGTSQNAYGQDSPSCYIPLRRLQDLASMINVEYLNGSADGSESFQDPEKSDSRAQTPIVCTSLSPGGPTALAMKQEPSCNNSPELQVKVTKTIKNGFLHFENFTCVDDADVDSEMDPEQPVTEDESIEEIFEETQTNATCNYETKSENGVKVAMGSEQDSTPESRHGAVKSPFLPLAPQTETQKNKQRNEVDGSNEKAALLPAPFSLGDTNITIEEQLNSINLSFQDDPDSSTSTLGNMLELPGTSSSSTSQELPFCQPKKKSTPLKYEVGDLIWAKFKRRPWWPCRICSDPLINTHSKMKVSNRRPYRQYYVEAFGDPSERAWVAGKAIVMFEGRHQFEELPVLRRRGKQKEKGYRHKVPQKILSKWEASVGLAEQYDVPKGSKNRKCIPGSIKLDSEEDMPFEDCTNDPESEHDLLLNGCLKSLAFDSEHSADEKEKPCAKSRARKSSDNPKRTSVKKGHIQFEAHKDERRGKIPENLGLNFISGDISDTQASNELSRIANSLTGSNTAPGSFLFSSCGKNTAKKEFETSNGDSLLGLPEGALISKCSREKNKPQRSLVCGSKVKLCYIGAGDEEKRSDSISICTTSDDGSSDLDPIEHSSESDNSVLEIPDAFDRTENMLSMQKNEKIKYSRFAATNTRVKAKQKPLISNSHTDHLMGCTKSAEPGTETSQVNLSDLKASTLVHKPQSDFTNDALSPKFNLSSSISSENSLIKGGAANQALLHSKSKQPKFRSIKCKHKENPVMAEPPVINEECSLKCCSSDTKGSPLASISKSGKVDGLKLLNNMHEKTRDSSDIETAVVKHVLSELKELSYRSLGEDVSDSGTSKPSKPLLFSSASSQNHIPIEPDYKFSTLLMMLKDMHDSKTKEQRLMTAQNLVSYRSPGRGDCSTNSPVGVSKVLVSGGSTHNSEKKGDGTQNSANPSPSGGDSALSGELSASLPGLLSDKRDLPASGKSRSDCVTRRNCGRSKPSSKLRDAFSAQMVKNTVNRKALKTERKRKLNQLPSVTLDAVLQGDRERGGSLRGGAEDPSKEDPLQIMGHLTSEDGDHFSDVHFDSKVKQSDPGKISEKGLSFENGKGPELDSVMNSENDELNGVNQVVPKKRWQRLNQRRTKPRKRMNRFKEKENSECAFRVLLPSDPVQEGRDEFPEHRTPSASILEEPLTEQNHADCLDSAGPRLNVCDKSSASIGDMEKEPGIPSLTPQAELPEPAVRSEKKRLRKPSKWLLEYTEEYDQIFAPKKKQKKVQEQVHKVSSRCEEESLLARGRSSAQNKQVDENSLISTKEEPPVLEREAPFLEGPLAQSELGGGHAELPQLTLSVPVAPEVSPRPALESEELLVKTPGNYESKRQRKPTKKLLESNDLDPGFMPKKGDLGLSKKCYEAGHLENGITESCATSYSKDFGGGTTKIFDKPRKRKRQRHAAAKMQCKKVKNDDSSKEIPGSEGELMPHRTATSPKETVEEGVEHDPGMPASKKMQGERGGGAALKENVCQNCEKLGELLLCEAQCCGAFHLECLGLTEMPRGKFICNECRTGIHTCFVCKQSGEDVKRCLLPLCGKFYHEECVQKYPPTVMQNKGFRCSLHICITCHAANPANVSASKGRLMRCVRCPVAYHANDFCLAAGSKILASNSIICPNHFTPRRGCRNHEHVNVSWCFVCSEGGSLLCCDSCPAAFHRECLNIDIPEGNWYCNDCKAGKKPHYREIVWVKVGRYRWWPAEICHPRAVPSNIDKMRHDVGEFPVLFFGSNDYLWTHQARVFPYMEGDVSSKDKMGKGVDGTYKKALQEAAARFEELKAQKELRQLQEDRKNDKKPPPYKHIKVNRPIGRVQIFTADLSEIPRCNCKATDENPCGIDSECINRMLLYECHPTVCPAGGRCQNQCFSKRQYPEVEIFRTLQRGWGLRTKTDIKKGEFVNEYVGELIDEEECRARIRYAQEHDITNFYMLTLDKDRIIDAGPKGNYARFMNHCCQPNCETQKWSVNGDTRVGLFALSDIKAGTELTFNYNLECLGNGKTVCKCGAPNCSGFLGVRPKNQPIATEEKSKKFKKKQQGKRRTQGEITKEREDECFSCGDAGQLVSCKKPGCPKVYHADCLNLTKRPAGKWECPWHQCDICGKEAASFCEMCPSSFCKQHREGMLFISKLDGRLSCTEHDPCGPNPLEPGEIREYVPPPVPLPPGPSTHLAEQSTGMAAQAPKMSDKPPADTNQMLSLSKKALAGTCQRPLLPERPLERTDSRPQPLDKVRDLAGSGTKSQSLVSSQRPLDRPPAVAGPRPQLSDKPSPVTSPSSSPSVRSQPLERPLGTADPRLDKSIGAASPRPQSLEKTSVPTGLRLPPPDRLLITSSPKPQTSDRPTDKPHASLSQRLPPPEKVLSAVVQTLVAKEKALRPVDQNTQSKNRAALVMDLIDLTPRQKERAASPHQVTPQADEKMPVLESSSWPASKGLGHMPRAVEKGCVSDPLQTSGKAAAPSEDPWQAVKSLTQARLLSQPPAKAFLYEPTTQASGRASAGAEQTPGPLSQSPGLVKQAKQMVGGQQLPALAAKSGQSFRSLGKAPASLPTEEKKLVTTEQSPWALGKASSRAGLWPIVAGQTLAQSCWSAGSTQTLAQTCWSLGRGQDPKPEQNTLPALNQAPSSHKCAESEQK

IC50 [1] [µM] | IC50 [2] [µM] | inhibition [3] [%] | inhibition [4] [%] | inhibition [5] [%] | inhibition [6] [%] | inhibition [7] [%] | inhibition [8] [%] | IC50 (MCF7) [µM] | IC50 (HL-60) [µM] | inhibition [9] [%] | Structure (SMILES) | inhibition (MV4-11) | inhibition (SUD4) | inhibition (HCT-116)
20 | – | – | – | – | – | – | – | – | – | – | CN1CCC(=C2c3ccccc3C=Cc3ccccc32)CC1 [CYPROHEPTADINE] | – | – | –
– | 4.88 | 9.82 | 19.6 | 25.1 | 45.5 | 29.9 | – | – | – | – | COC(=O)c1c(N)sc(C(=O)Nc2cccc([N+](=O)[O-])c2)c1C | – | – | –
– | 4.59 | 16.1 | 19.6 | 27.2 | 40.9 | -0.71 | -4.25 | 10.9 | 16.4 | -5.42 | CCOC(=O)c1c(N)sc(C(=O)Nc2cccc([N+](=O)[O-])c2)c1C | Dose-dependent effect | inactive | inactive
– | 61.7 | – | – | – | – | – | – | – | – | – | O=C(Nc1cccc([N+](=O)[O-])c1)c1ccc2c(c1)OCO2 | – | – | –
